{"source": "paper PMC7717620", "about": "(Nucleosides, nucleotides & nucleic acids, 2019)", "key": {"HepG2 cells [1]": {"test_system": "HepG2 cells", "assay": "intracellular metabolism in HepG2 cells", "assay_type": "in vitro ADME, human", "conditions": "HepG2, 50 μM, 4 h"}, "Huh-7 cells": {"test_system": "Huh-7 cells", "assay": "intracellular metabolism in Huh-7 cells", "assay_type": "in vitro ADME, human", "conditions": "Huh-7, 50 μM, 4 h"}, "primary rat hepatocytes": {"test_system": "primary rat hepatocytes", "assay": "intracellular metabolism in primary rat hepatocytes", "assay_type": "in vitro ADME", "conditions": "50 μM, 4 h"}, "human cardiomyocytes [2]": {"test_system": "human cardiomyocytes", "assay": "cellular accumulation and metabolism in human cardiomyocytes", "assay_type": "in vitro ADME", "conditions": "10 μM"}, "[3]": {"assay": "single dose escalation and seven day repeat dosing in dogs", "conditions": "dog, in vivo"}, "[4]": {"test_system": "primary mouse hepatocytes", "assay": "intracellular metabolism in primary mouse hepatocytes", "assay_type": "in vitro ADME", "conditions": "50 μM, 4 h"}, "human cardiomyocytes [5]": {"test_system": "human cardiomyocytes", "assay": "recording of human cardiomyocyte beating patterns", "assay_type": "cell-based"}, "various cell lines": {"test_system": "various cell lines", "conditions": "up to 100 μM; cited from earlier work"}, "[6]": {"test_system": "primary human hepatocytes", "assay": "intracellular metabolism in primary human hepatocytes", "assay_type": "in vitro ADME", "conditions": "50 μM, 4 h"}, "[7]": {"test_system": "primary monkey hepatocytes", "assay": "intracellular metabolism in primary monkey hepatocytes", "assay_type": "in vitro ADME", "conditions": "50 μM, 4 h"}, "[8]": {"assay": "single dose escalation and seven day repeat dosing in rats", "conditions": "rat, in vivo"}, "primary dog hepatocytes": {"test_system": "primary dog hepatocytes", "assay": "intracellular metabolism in primary dog hepatocytes", "assay_type": "in vitro ADME", "conditions": "50 μM, 4 h"}, "HepG2 cells [9]": {"test_system": "HepG2 cells", "conditions": "up to 50 μM; cited from earlier work"}, "[10]": {"test_system": "HCV genotype 1 b RNA replication", "assay": "subgenomic HCV replicon system, inhibition of HCV RNA replication in Huh-7 cells", "assay_type": "cell-based, hepatitis C virus", "conditions": "HCV genotype 1 b subgenomic replicon", "in_short": "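HCV genotype 1b subgenomic replicon in Huh-7 cells. HCV RNA and cellular ribosomal RNA were extracted and amplified, so replication and cytotoxicity were read in the same cells.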"}}, "note": "“Also recorded” adds a separate entry of the source."}
{"smiles": "CC(C)OC(=O)CCc1ccccc1OP(=O)(N[C@@H](C)C(=O)OC(C)C)OC[C@H]1O[C@@H](n2cnc3c(N)nc(N)nc32)[C@](C)(O)[C@@H]1O", "note": "(stereo partly drawn) [DAPN-PD, Isopropyl 3-(2-(((((2R,3R,4R,5R)-5-(2,6-diamino-9H-purin-9-yl)-3,4-dihydroxy-4-methyltetrahydrofuran-2-yl)methoxy)(((S)-1-isopropoxy-1-oxopropan-2-yl)amino)phosphoryl)oxy)phenyl)propanoate]", "values": [{"measurement": "Intracellular concentration: Prodrugs", "setting": "HepG2 cells [1]", "result": "390 ± 33", "unit": "pmol/10^6 cells"}, {"measurement": "Intracellular concentration: Prodrugs", "setting": "Huh-7 cells", "result": "170 ± 4", "unit": "pmol/10^6 cells"}, {"measurement": "Intracellular concentration: Prodrugs", "setting": "primary rat hepatocytes", "result": "0.90 ± 0.50", "unit": "pmol/10^6 cells"}, {"measurement": "Intracellular concentration in human cardiomyocytes: Prodrugs", "setting": "human cardiomyocytes [2]; 4 h", "result": "70 ± 3", "unit": "pmol/10^6 cells"}, {"measurement": "Intracellular concentration in human cardiomyocytes: Prodrugs", "setting": "human cardiomyocytes [2]; 8 h", "result": "51 ± 1", "unit": "pmol/10^6 cells"}, {"measurement": "intact prodrug level, times lower than BMS-986094", "setting": "human cardiomyocytes [2]; human cardiomyocytes, 8 h", "result": 16, "unit": "times"}, {"measurement": "NOAEL at 7 day", "setting": "[3]", "result": "< 40", "unit": "mg/kg/day"}, {"measurement": "Intracellular concentration: 2’-C-Me-G", "setting": "[4]", "result": "BLOQ"}, {"measurement": "Intracellular concentration: Prodrugs", "setting": "[4]", "result": "13 ± 1", "unit": "pmol/10^6 cells"}, {"measurement": "Beating rate of human cardiomyocytes", "setting": "human cardiomyocytes [5]; 2 μM, 2 h", "result": "33.5 ± 0.7", "unit": "beats/minute"}, {"measurement": "Beating rate of human cardiomyocytes", "setting": "human cardiomyocytes [5]; 2 μM, 4 h", "result": "34.0 ± 0", "unit": "beats/minute"}, {"measurement": "Beating rate of human cardiomyocytes", "setting": "human cardiomyocytes [5]; 2 μM, 8 h", "result": "37.0 ± 0", "unit": "beats/minute"}, {"measurement": "Beating rate of human cardiomyocytes", "setting": "human cardiomyocytes [5]; 2 μM, 12 h", "result": "36.0 ± 0", "unit": "beats/minute"}, {"measurement": "Beating rate of human cardiomyocytes", "setting": "human cardiomyocytes [5]; 2 μM, 24 h", "result": "34.0 ± 1.4", "unit": "beats/minute"}, {"measurement": "Beating rate of human cardiomyocytes", "setting": "human cardiomyocytes [5]; 2 μM, 48 h", "result": "27.5 ± 0.7", "unit": "beats/minute"}, {"measurement": "change in beating rate or rhythm of cardiomyocytes (observation)", "setting": "human cardiomyocytes [5]; 2 μM, up to 48 h", "result": "did not observe beating changes"}, {"measurement": "Beating rate of human cardiomyocytes", "setting": "human cardiomyocytes [5]; 10 μM, 2 h", "result": "24.5 ± 0.7", "unit": "beats/minute"}, {"measurement": "Beating rate of human cardiomyocytes", "setting": "human cardiomyocytes [5]; 10 μM, 4 h", "result": "23.5 ± 0.7", "unit": "beats/minute"}, {"measurement": "Beating rate of human cardiomyocytes", "setting": "human cardiomyocytes [5]; 10 μM, 8 h", "result": "26.0 ± 1.4", "unit": "beats/minute"}, {"measurement": "Beating rate of human cardiomyocytes", "setting": "human cardiomyocytes [5]; 10 μM, 12 h", "result": "25.5 ± 0.7", "unit": "beats/minute"}, {"measurement": "Beating rate of human cardiomyocytes", "setting": "human cardiomyocytes [5]; 10 μM, 24 h", "result": "25.5 ± 0.7", "unit": "beats/minute"}, {"measurement": "Beating rate of human cardiomyocytes", "setting": "human cardiomyocytes [5]; 10 μM, 48 h", "result": "25.5 ± 0.7", "unit": "beats/minute"}, {"measurement": "change in beating rate or rhythm of cardiomyocytes (observation)", "setting": "human cardiomyocytes [5]; 10 μM, up to 48 h", "result": "changes to both beat rate and rhythm were noted; also recorded: caused the beat rate to decrease"}, {"measurement": "Beating rate of human cardiomyocytes", "setting": "human cardiomyocytes [5]; 50 μM, 2 h", "result": "21.5 ± 0.7", "unit": "beats/minute"}, {"measurement": "Beating rate of human cardiomyocytes", "setting": "human cardiomyocytes [5]; 50 μM, 4 h", "result": "21.0 ± 0", "unit": "beats/minute"}, {"measurement": "Beating rate of human cardiomyocytes", "setting": "human cardiomyocytes [5]; 50 μM, 8 h", "result": "22.0 ± 0", "unit": "beats/minute"}, {"measurement": "Beating rate of human cardiomyocytes", "setting": "human cardiomyocytes [5]; 50 μM, 12 h", "result": "21.0 ± 0", "unit": "beats/minute"}, {"measurement": "Beating rate of human cardiomyocytes", "setting": "human cardiomyocytes [5]; 50 μM, 24 h", "result": "19.0 ± 0", "unit": "beats/minute"}, {"measurement": "Beating rate of human cardiomyocytes", "setting": "human cardiomyocytes [5]; 50 μM, 48 h", "result": "17.0 ± 0", "unit": "beats/minute"}, {"measurement": "rhythm of cardiomyocytes (observation)", "setting": "human cardiomyocytes [5]; 10 and 50 μM", "result": "altered and irregular"}, {"measurement": "change in beating rate of cardiomyocytes (observation)", "setting": "human cardiomyocytes [5]; 10 and 50 μM, up to 48 h", "result": "the beating rate dropped within 2 h then remained at a reduced rate out to 48 h"}, {"measurement": "in vitro cytotoxicity in various cell lines", "setting": "various cell lines", "result": "no in vitro cytotoxicity"}, {"measurement": "Intracellular concentration: Prodrugs", "setting": "[6]", "result": "70 ± 6", "unit": "pmol/10^6 cells"}, {"measurement": "Intracellular concentration: Prodrugs", "setting": "[7]", "result": "160 ± 4", "unit": "pmol/10^6 cells"}, {"measurement": "NOAEL at 7 day", "setting": "[8]", "result": "< 40", "unit": "mg/kg/day"}, {"measurement": "Intracellular concentration: Prodrugs", "setting": "primary dog hepatocytes", "result": "6.3 ± 1.5", "unit": "pmol/10^6 cells"}, {"measurement": "mitochondrial toxicity or increase in lactic acid levels", "setting": "HepG2 cells [9]", "result": "no mitochondrial toxicity or increase in lactic acid levels"}, {"measurement": "Replicon Huh-7 EC50", "setting": "[10]", "result": "sub-micromolar"}]}
